TRPC4 PAM – allosterically enhances the mouse TRPC4 cation channel; Q9QUQ5; HEK293 TRPC4beta/mu-opioid, DAMGO EC20, Fluo-4 Ca2+ flux; stronger effect = higher value; B-score at 10 µM; 310,000 tested, 0.42% active; AID 2227;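 active = B-score of calcium response area above 5 SD of library B-scores, with initial fluorescence ratio within 5 SD of library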;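 also: B-score of integrated fluorescence ratio over time as area under calcium response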
TRPC4 agonist – activators of mouse TRPC4 channel. 310,000 tested, 0.49% active. HEK293 TRPC4beta/mu-opioid, Fluo4 calcium fluorescence; stronger effect = higher value. B-score at 10 µM. Q9QUQ5;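 active = B-score above 5 SD of library B-scores, and initial fluorescence ratio not above library mean plus 5 SD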;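 also: positive B-score marks a calcium rise read as TRPC4 activation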
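Assay system: HEK293 cells stably co-expressing mouse TRPC4beta and mu-opioid receptor / Timing: Fluo4 dye loading 45 min at room temperature, 110 s recording / Signal: Fluo4 calcium-sensitive dye fluorescence, kinetic, 1 Hz baseline / Read-out: integrated baseline-normalised fluorescence ratio, converted to per-well B score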
TRPC6 activator – activators of mouse TRPC6 channel; Q61143; HEK293-TRPC6 membrane potential dye fluorescence; stronger effect = higher value; B-score at 10 µM; 310,000 tested, 0.13% active; AID 2550;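 active = B-score of the integrated fluorescence ratio above library mean plus 3 SD, and starting fluorescence ratio within library mean plus 5 SD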;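 also: higher score means more depolarization so channel activation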
TRPC4 block – blocks the mouse TRPC4 cation channel. HEK293 TRPC4beta/mu-opioid, DAMGO-evoked Fluo4 calcium flux; stronger effect = lower value. B-score at 10 µM. 300,000 tested, 0.39% active. AID 2247;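 active = B-score over 3 SD under the library average, no early fluorescence shift, positive overall ratio signal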
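Test system – stable TRPC4beta/mu-opioid receptor HEK293 cells · Probe or stimulus – DAMGO, a submaximal dose followed by a maximal one · Dosing – one concentration per compound · Signal – Fluo4 calcium fluorescence by kinetic imaging, 5 s 1 Hz baseline · Evaluation – per-well B score of integrated baseline-normalized Fluo4 ratio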
TRPC6 inhibitor – inhibitors of mouse TRPC6 channel. 310,000 tested, 1.1% active. B-score at 10 µM. Q61143. HEK293-TRPC6, membrane potential dye, ACh-evoked depolarization; stronger effect = lower value;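 active = B-score under library mean minus 3 SD, initial fluorescence not abnormally high, positive integrated signal ratio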;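 also: B-score derived from integrated fluorescence ratio over the kinetic read; more negative B-score means stronger inhibition of depolarization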
The depositor's hits bear a star; i = inactive; . = not tested or not shown. The list is not random: actives were taken first. Their share in the collection is about 2.3%.

SMILES	TRPC4 PAM	TRPC4 agonist	TRPC6 activator	TRPC4 block	TRPC6 inhibitor
O=C(CN1CCCCCC1)Nc1ccc(F)c(F)c1F	i	i	i	i	i
COC(=O)c1c(NC(=O)CSc2ncn[nH]2)sc(C)c1C	i	i	i	-7*	i
Cc1oc(-c2ccc(Cl)cc2)nc1CN1CCC(C(=O)NCc2cccs2)CC1	i	i	i	-6*	i
COc1ccc(-c2nc3c(c(=O)[nH]c(=O)n3Cc3ccccc3)n2Cc2ccccc2)cc1	i	i	i	i	i
CN1CCN(c2ccc(NC(=O)c3ccc(Br)o3)cc2)CC1	i	i	i	-7*	i
CCC(C)NC(=O)Nc1ccccc1C (stereo unspecified)	i	i	i	i	i
CCN1CCN(CC(=O)c2cc(Cl)ccc2Cl)CC1	i	i	i	i	i
O=C(CCCN1C(=O)c2ccccc2C1=O)Nc1ccc2c(c1)OCCO2	i	i	i	i	i
COc1ccc(NC(=O)c2ccccc2Oc2ccccc2)cc1	i	i	i	i	i
CC1CCN(CCc2nc3cc(NS(=O)(=O)c4ccc(F)cc4)ccc3n2C)CC1	15*	i	i	i	i
O=C(CC1C(=O)NCCN1CC1CCCCC1)NCCc1ccc(F)cc1 (stereo unspecified)	i	51*	i	i	i
Cc1ccccc1OCC(=O)NNC(=S)NC(=O)c1ccco1	i	88*	i	i	i
CCOC(=O)c1cnc(-n2nc(C)cc2C)nc1NC1CCCCC1	18*	i	i	i	i
CCn1c(=O)c(-c2nc3ccccc3[nH]2)c(O)c2ccccc21	i	i	i	i	i
Cc1ccc2oc(=S)n(C)c2c1	i	i	i	i	i
CN1CCN(CCCN(Cc2cccs2)C(=S)Nc2ccc(Cl)cc2)CC1	i	i	i	i	i
Cc1ccccc1N(CC(=O)N/N=C/c1ccc(F)cc1)C(=O)c1ccccc1	i	91*	i	i	i
COc1cc(CNCc2ccccn2)ccc1OCC(=O)NC1CCCCC1	i	i	i	i	i
CCS(=O)(=O)N1CCCC(C(=O)NC2CCCCC2C)C1 (stereo unspecified)	i	i	i	i	i
COCCn1c(SCc2cccc([N+](=O)[O-])c2)nc2ccccc2c1=O	i	i	i	-6*	i
CCN(CCCc1ccccc1)CCCc1ccccc1	i	i	i	i	i
O=C(Nc1nc(-c2ccccn2)cs1)c1ccco1	i	i	i	i	i
Cc1cccc(CN(C)CCc2ccccn2)c1	i	i	i	i	i
COc1ccc(CN2CCC(n3nccc3NC(=O)CCc3ccccc3)CC2)c(C)c1C	i	82*	i	i	i
CCOCc1nnc(NC(=O)c2cccs2)s1	i	i	i	i	i
SMILES	TRPC4 PAM	TRPC4 agonist	TRPC6 activator	TRPC4 block	TRPC6 inhibitor
Cc1nc(NC(=O)CN2CCOCC2)sc1-c1ccccc1	i	i	i	.	i
CC(CN1CCCC(C(N)=O)C1)c1ccccc1 (stereo unspecified)	i	131*	i	i	i
COc1ccc(C(=O)Nc2ccccc2C(=O)N/N=C/c2ccccn2)cc1OC	i	i	i	i	i
COC(=O)c1ccc(N2CCN(C)CC2)c(NC(=O)COc2cccc(C)c2)c1	i	63*	i	i	i
O=C(CN1CC[n+]2c(-c3ccccc3)csc21)c1ccc(Br)cc1	i	i	i	i	i
CCOc1ccc(S(=O)(=O)N2CCOCC2)cc1NC(=O)CSCc1c(C)noc1C	10*	i	i	i	i
O=C(COc1ccc2oc(-c3ccccc3)cc(=O)c2c1)NCc1ccco1	i	i	i	i	i
CN(C(=O)CSc1nnc(-c2ccc(F)cc2)c2ccccc12)C1CCS(=O)(=O)C1 (stereo unspecified)	i	i	i	i	i
C/C(N)=C(/C#N)C(=O)CSc1n[nH]c(-c2ccccc2Br)n1	i	i	i	i	i
CC1CN(CCOCCOc2ccccc2-c2ccccc2)CC(C)O1 (stereo unspecified)	i	63*	i	i	i
COCCn1c(SCc2ccccc2F)nc2ccccc2c1=O	i	i	i	-6*	i
CCCCN(C)C(=O)Cn1ncc2c3ccccc3n(CCC)c2c1=O	21*	i	i	i	i
CC1CCCCC1NC(=O)CCNS(=O)(=O)c1ccc2c(c1)CCC(=O)N2 (stereo unspecified)	i	i	i	i	i
COc1ccc(N2CCN(Cc3nc4ccccc4n3C)CC2)cc1	i	124*	i	i	i
N=C(N)SCc1cn(-c2ccccc2)nc1-c1ccc(Br)cc1	i	71*	i	i	i
O=C(/C=C/c1ccccc1)NCCS(=O)(=O)N1CCN(c2ccccc2)CC1	i	i	i	i	i
Cc1cc(C)n2c(nc3ccccc32)c1C(=O)NN	i	i	i	i	i
CC1=NN(c2ccccc2)C(=O)/C1=C\C=C1\N(C)c2ccccc2C1(C)C	i	58*	i	i	i
Cc1nn(-c2ccccc2)c2nc(=O)n(-c3ccccc3)cc12	i	i	i	i	i
CCN(c1ccc(Cl)cc1)S(=O)(=O)c1nnc(NC(=O)C(C)C)s1	i	i	i	i	i
O=C(NCc1ccco1)C1CC(=O)N(c2ccc(F)cc2)C1 (stereo unspecified)	i	i	i	i	i
CC1(c2ccc(Cl)cc2Cl)OCC(Cn2ccnc2)O1 (stereo unspecified)	i	105*	i	i	i
COc1cc2c(cc1OC)-c1cc(Nc3ccc(C(=O)O)cc3)nc(=O)n1CC2	i	i	i	i	i
CCOC(=O)C1(Cc2ccc(Cl)cc2)CCN(Cc2cn(CC)nc2C)CC1	i	68*	i	-6*	i
CN(C)CCCNC(=S)NCC(c1ccc(Cl)cc1Cl)c1c[nH]c2ccccc12 (stereo unspecified)	12*	i	i	i	i
COc1ccc(/C=C/C2=Nc3ccccc3NC(C)(C)C2)cc1OC	i	i	i	i	i
O=C(CO/N=C/c1ccccc1OC(F)F)NC1CCCCC1	i	i	i	i	i
